Data taken from article PMC8621847 (Research in Pharmaceutical Sciences, 2021).
“Also recorded” adds a separate entry of the source.

Tests used:
[1] = test system: HUVEC cell line; assay: MTT cytotoxicity assay, HUVEC normal cell line; assay type: cell-based; conditions: Homo sapiens, 48 h, read-out: IC50 HUVEC
How it was run: (§1)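 Cells grown in RPMI-1640 with 10% FBS and 1% penicillin/streptomycin, seeded at 5-7 × 10^4 per well, 37 °C, 5% CO2. Test compound at final 1, 4, 6, 8, 10, 40, 60, 80 and 100 μM for 48 h. MTT (5 mg/mL in PBS) added for 3 h, formazan dissolved in DMSO, absorbance read at 570 nm. Doxorubicin (20 μM) was the positive control, untreated cells set 100% viability, and medium was the blank. Triplicate, repeated on three days.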

[2] = test system: MCF-7 cell line; assay: MTT cytotoxicity assay, MCF-7 cell line; assay type: cell-based; conditions: for improvement of cytotoxicity by hybridization, compared with VIIa and VIIb: MCF-7, fused pyrazole hybrids versus benzoxazinones VIIa and VIIb; for cytotoxic effect on MCF-7 cell line (in words): MTT assay
How it was run: as §1

Row | Compound | IC50 [1] [µM] | improvement of cytotoxicity by hybridization, compared with VIIa and VIIb [2] | cytotoxic effect on MCF-7 cell line (in words) [2]
1 | COc1cccc2c1C(=O)c1c(O)c3c(c(O)c1C2=O)C[C@@](O)(C(=O)CO)C[C@@H]3O[C@H]1C[C@H](N)[C@H](O)[C@H](C)O1 [Doxorubicin, reference compound] | 21.17 ± 0.05 | – | –
2 | O=C(N/C(=C/c1ccc(Cl)cc1)c1nc2ccccc2c2cc(=O)[nH]n12)c1ccccc1 [IXa, (E)-N-(2-(4-chlorophenyl)-1-(2-oxo-2,3-dihydropyrazolo[1,5-c]quinazolin-5-yl)vinyl)benzamide] | 79 ± 3.71 | 3-4 times | –
3 | O=C(N/C(=C/c1ccc([N+](=O)[O-])cc1)c1nc2ccccc2c2cc(=O)[nH]n12)c1ccccc1 [IXb, (E)-N-(2-(4-nitrophenyl)-1-(2-oxo-2,3-dihydropyrazolo[1,5-c]quinazolin-5-yl)vinyl) benzamide] | 96.2 ± 4.66 | 3-4 times | –
4 | O=C(N/C(=C/c1ccc(Cl)cc1)c1nc2ccccc2c(=O)o1)c1ccccc1 [VIIa, (E)-N-(2-(4-chlorophenyl)-1-(4-oxo-4H-benzo[d][1,3]oxazin-2-yl)vinyl)benzamide] | 72.2 ± 1.5 | – | –
5 | O=C1OC(c2ccccc2)=N/C1=C\c1ccc(Cl)cc1 [Va, (Z)-4-(4-chlorobenzylidene)-2-phenyloxazol-5(4H)-one] | 96.4 ± 2.22 | – | no remarkable cytotoxic effect; also recorded: no inhibitory activity
6 | O=C1OC(c2ccccc2)=N/C1=C\c1ccc([N+](=O)[O-])cc1 [Vb, (Z)-4-(4-nitrobenzylidene)-2-phenyloxazol-5(4H)-one] | 93.3 ± 4.11 | – | no remarkable cytotoxic effect; also recorded: no inhibitory activity
7 | Cc1nc2ccccc2c(=O)n1N1C(=O)/C(=C/c2ccc(Cl)cc2)N=C1c1ccccc1 [XIIIa, (Z)-3-(4-(4-chlorobenzylidene)-5-oxo-2-phenyl-4,5-dihydro-1H-imidazol-1-yl)-2-methylquinazolin-4(3H)-one] | 94.41 ± 0.89 | – | –
8 | Cc1nc2ccccc2c(=O)n1N1C(=O)/C(=C/c2ccc([N+](=O)[O-])cc2)N=C1c1ccccc1 [XIIIb, (Z)-2-methyl-3-(4-(4-nitrobenzylidene)-5-oxo-2-phenyl-4,5-dihydro-1H-imidazol-1-yl) quinazolin-4(3H)-one] | 81.2 ± 6.17 | – | –
